# This is a sample that favours compounds with a hit; in the whole collection about 2.6% have one here.
# SENP1 FRET inh: human SENP1 catalytic domain inhibitors, primary screen, biochemical, FRET, uHTS; Sentrin-specific protease 1 (Homo sapiens), Q9P0U3; recombinant SENP1 catalytic domain, CyPet-SUMO1-YPet FRET cleavage; inhibition, % at 10 µM; hit rate 0.21% among 360,000; AID 624204, 2012;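 active = inhibition at least 30% at 10 µM, raw YFP signal under a set limit, fluorescence ratio 0.5 to 1.5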;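 note: 0% = enzyme with DMSO and 100% = no enzyme wells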
# Target sequence (Q9P0U3 419-644 limits assumed): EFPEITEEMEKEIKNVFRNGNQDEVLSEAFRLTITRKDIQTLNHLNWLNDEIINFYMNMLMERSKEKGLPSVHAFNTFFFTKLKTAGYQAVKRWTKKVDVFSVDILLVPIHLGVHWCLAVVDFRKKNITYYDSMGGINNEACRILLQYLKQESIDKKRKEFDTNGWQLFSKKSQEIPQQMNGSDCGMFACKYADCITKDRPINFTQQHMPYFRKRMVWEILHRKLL
#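 Material: hSENP1 catalytic domain, recombinant; medium: Tris pH 8 with BME, BSA, NP40 and catalase; compound: single concentration of 10 µM compound, 0.5% DMSO final; technique: FRET read of cyan and yellow fluorescence; timing: 50 min enzyme reaction, room temperature, light-protected; reagent: SFCypet-SUMO1-SFYpet substrate at 25 nM; control set: no-enzyme low, enzyme-DMSO high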
# SENP7 block: SENP7 protease inhibitors, primary screen, biochemical, luminescence, uHTS. recombinant SENP7, Z-RLRGG-aminoluciferin luminescence, 40 min. inhibition, % at 5 µM. hit rate 1.5% among 330,000;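 active = inhibition above about 50% at the single test dose, limit read from the data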;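 note: plate controls were DMSO with enzyme for no effect and no enzyme buffer wells for full effect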
# SENP8 block-1: SENP8 protease inhibitors, primary screen, biochemical, luminescence; hit rate 1.2% among 330,000; purified SENP8, Z-RLRGG-aminoluciferin cleavage; Sentrin-specific protease 8 (Homo sapiens), Q96LD8; AID 2540, 2010; inhibition, % at 10 µM; in the data active = inhibition above about 50%
# Target sequence (Q96LD8 whole entry, looked up): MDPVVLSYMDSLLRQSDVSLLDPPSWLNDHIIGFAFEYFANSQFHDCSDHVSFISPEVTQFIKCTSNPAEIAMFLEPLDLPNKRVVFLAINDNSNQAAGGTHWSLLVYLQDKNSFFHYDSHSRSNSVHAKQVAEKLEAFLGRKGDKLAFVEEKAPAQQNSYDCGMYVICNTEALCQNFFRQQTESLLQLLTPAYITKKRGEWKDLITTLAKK
# UCH37 DUB inh: inhibitors of human UCH37 deubiquitinase, primary screen, biochemical, Ub-AMC cleavage, fluorescence; purified proteasome/UCH37; inhibition, % (concentration not given with the values); hit rate 0.33% among 330,000; AID 588478, 2011;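 active = mean inhibition over replicate wells above about 20%, limit read from the data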;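 note: 0% = compound-free wells with enzyme and 100% = wells lacking proteasome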
#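 Material: Human UCH37 enzyme supplied as purified proteasome complex | Schedule: 30 min preincubation with enzyme, 25 min cleavage at room temperature | Detection: AMC fluorescence 355/460 nm | Measure: % inhibition of Ub-AMC cleavage fluorescence | Controls: Wells without proteasome as full block, compound-free enzyme plus substrate as uninhibited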
# SENP8 block-2: human SENP8 protease inhibitors, primary screen, biochemical, fluorescence, Nedd8 protein substrate, uHTS; Sentrin-specific protease 8 (Homo sapiens), Q96LD8; recombinant SENP8; inhibition, % at 20 µM; hit rate 0.64% among 360,000; AID 602440, 2012; in the data active = inhibition mostly above about 40%, no sharp cut-off; inactive = mostly below about 27%
# SENP6 block: SENP6 protease inhibitors, primary screen, biochemical, luminescence, uHTS. Recombinant SENP6 catalytic domain, aminoluciferin luminescence. inhibition, % at 10 µM. hit rate 1.8% among 330,000. AID 2599, 2010;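 active = inhibition above about 50% at the single tested dose, limit read from the data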;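 note: plate controls were DMSO wells with enzyme for no effect and DMSO wells lacking enzyme for full effect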
# SENP8 inh conf: human SENP8 protease inhibitors, confirmation, biochemical, Nedd8 protein substrate, single concentration. AID 624319, 2012. hit rate 15% among 1,400. inhibition, % at 25 µM. purified SENP8, Nedd8-AMC/pro-Nedd8 cleavage fluorescence, 30 min. shares compounds with SENP8 block-2; in the data active = inhibition mostly above about 39%, no sharp cut-off; inactive = mostly below about 34%
# * hit, by the source's call; . = no result given.
SMILES,SENP1 FRET inh,SENP7 block,SENP8 block-1,UCH37 DUB inh,SENP8 block-2,SENP6 block,SENP8 inh conf
CCOC(=O)C1CCN(S(=O)(=O)c2ccc(-c3cc(C(F)(F)F)n(C)n3)s2)CC1,2,-1,-2,1,52*,-9,35
CCOC(=O)c1csc(NC(=O)CSc2nnnn2-c2ccc(OC)c(OC)c2)n1,2,0,-5,2,24,6,.
Cc1ccc(S(=O)(=O)N2CCN(C(=O)CN3CCc4ccccc4C3)CC2)cc1,2,3,11,5,17,-13,.
O=[N+]([O-])c1ccc(N2CCN(Cc3ccccc3)CC2)c2c1no[n+]2[O-],36*,.,.,.,42*,.,83*
CCCCN=C1CC(C)(C)CC(=O)/C1=C(\O)CCCN1C(=O)c2ccccc2C1=O,.,.,.,-1,.,.,.
COc1ccc(-c2c(-c3cc(OC)cc(OC)c3)n(C)c3ccc(Br)cc23)cc1,0,-6,1,-18,-485,-8,.
Cc1[nH]c2ccccc2c1/C=C/c1cc[n+](C)cc1,6,.,.,.,44*,.,32
C=CC[C@]12C[C@@H](OC)C(=O)C=C1O[C@@H](c1ccc(OC)c(OC)c1)[C@H]2C,-2,-2,4,4,42*,-3,11
COc1ccc(-c2cc3ccccc3c(=O)o2)cc1,-17,.,.,.,-440,.,.
CS(=O)(=O)Nc1ccc(C(=O)Nc2ccccc2Cl)cc1,0,3,-2,0,-39,-12,.
CCC(=O)n1nc(-c2ccc(OC)cc2)nc1N,0,2,-12,-1,12,11,.
Cc1c(Cl)cccc1NC(=S)NCCc1ccccn1,0,2,5,6,47*,-21,16
O=S(=O)(c1cccs1)N1CCN(c2ccccc2)CC1,2,7,0,2,3,-11,.
O=C1CCC2(CC1)NC(=O)N(c1ccccc1)N2,1,10,5,0,37*,3,-7
O=C(NN=Cc1ccc(F)cc1)c1csnn1,.,.,.,4,.,.,.
CSc1ccc(C=NNC(=O)c2sccc2C)cc1,.,.,.,-55,.,.,.
Brc1ccc(-c2noc(C3CCCCC3)n2)cc1,1,16,11,1,0,-39,.
NS(=O)(=O)c1ccc(-c2ccc(C=NNc3ccc(C(=O)O)cc3)o2)cc1,.,.,.,-7,.,.,.
O=C1Cc2ccccc2C(=O)N1,-9,.,.,.,81*,.,84*
S=C(Nc1ccc2c(c1)OCO2)Nc1ccc2c(c1)OCO2,-9,7,5,2,53*,37,21
C/C=C/c1ccc(OCCCn2cncn2)c(OC)c1,2,-15,-8,0,47*,-10,12
CC1CCC2C(=O)N(c3ccc(NC4CCN(Cc5ccccc5)CC4)c([N+](=O)[O-])c3)C(=O)C2C1 (stereo not drawn),1,-7,-12,6,47*,21,15
O=C(Nc1nccs1)C1CCCCN1S(=O)(=O)c1ccccc1 (stereo not drawn),1,-6,1,5,45*,14,-1
CCN(CC)S(=O)(=O)c1ccc(NCC2COc3ccccc3O2)c([N+](=O)[O-])c1 (stereo not drawn),3,0,0,8,47*,-11,16
Cc1cccc(CSc2nc3c(c(-c4cccs4)c2C#N)CN(C)CC3)c1,18,1,6,5,40*,-3,4

# Source: PubChem
